Data: ChEMBL document CHEMBL2202986, “Guaianolide sesquiterpene lactones, a source to discover agents that selectively inhibit acute myelogenous leukemia stem and progenitor cells” (J Med Chem, 2012)

What was measured:
[1] = Mean retention time (0 to infinity) in mouse at 150 mg/kg, po; format: ADME, organism-based; parameters: dose 150 mg/kg, route oral; settings: in vivo
Summary of the method: (§1)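 Male Kunming mice (20 2 g), fasted 12 h before dosing with water available, given DMAMCL as an aqueous solution po (n = 5). Blood was drawn from the orbital veins at set times. Plasma DMAMCL and MCL were followed, and parameters came from noncompartmental analysis.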

Mus musculus [2] = experiment: Volume of distribution in mouse at 150 mg/kg, po; format: ADME, organism-based; parameters: dose 150 mg/kg, route oral; settings: in vivo
Summary of the method: (§2)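 Male Kunming mice (20 2 g) were fasted 12 h with water available. An aqueous solution was dosed po (150 mg/kg) or iv (100 mg/kg), n = 5 per route. Blood was drawn from the orbital veins at set times to measure DMAMCL and released MCL. Parameters come from a noncompartmental model and are given as mean with SD.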

[3] = Mean retention time (0 to t) in mouse at 150 mg/kg, po; format: ADME, organism-based; parameters: dose 150 mg/kg, route oral; settings: in vivo; summary of the method: as §1
[4] = Volume of distribution in mouse at 100 mg/kg, iv; format: ADME, organism-based; parameters: dose 100 mg/kg, route intravenous; settings: in vivo; summary of the method: as §2
Mus musculus [5] = experiment: Toxicity in BALB/c mouse assessed as pathological changes in kidney at 1000 mg/kg, po administered as single dose by hematoxylin-eosin staining method; format: organism-based; parameters: dose 1000 mg/kg, route oral; settings: in vivo
Summary of the method: (§3)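 BALB/c mice (16 in total, 8 male/8 female) were given aqueous DMAMCL by gavage as a single 1000 mg/kg dose or 500 mg/kg daily for seven doses. Water-only and untreated mice served as controls. One week later, tissues were fixed in 10% neutral-buffered formalin, embedded in paraffin, cut into 3 μm sections, stained with H&E and examined microscopically.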

[6] = Cmax in mouse at 100 mg/kg, iv; format: ADME, organism-based; parameters: dose 100 mg/kg, route intravenous; settings: in vivo
Summary of the method: (§4)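 Male Kunming mice (20 2 g), fasted 12 h before dosing with water available, given DMAMCL as an aqueous solution iv (n = 5). Blood was drawn from the orbital veins at set times. DMAMCL and MCL in plasma were measured, and parameters were derived by a noncompartmental model.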

Mus musculus [7] = experiment: Toxicity in BALB/c mouse assessed as pathological changes in heart at 1000 mg/kg, po administered as single dose by hematoxylin-eosin staining method; format: organism-based; parameters: dose 1000 mg/kg, route oral; settings: in vivo; summary of the method: as §3
[8] = Half life in mouse at 100 mg/kg, iv; format: ADME, organism-based; parameters: dose 100 mg/kg, route intravenous; settings: in vivo; summary of the method: as §4
[9] = Oral bioavailability in mouse at 150 mg/kg; format: ADME, organism-based; settings: in vivo
[10] = Cytotoxicity against human leukemia stem/progenitor cells assessed as viable CD34+ cells at 5 uM after 18 hrs by annexin-V labeling-based flow cytometry; format: functional, CD34+ cell
Summary of the method: (§5)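 Primary leukemia cells from AML patient blood were treated for 18 h in serum-free IMDM, then stained with CD34-APC and CD38-PECy7 for 30 min. After washing in cold PBS, cells were labelled with Annexin-V–FITC/PI for 15 min at room temperature and read by flow cytometry. Viability of total and CD34⁺ cells was normalized to untreated controls (mean, SD).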

[11] = Antitumor activity against mixed-lineage human leukemia cells xenografted in NOD/SCID mouse assessed as reduction of CD45+CD33+ cells in bone marrow at 100 mg/kg, po qd administered every other day total of seven doses starting from 8 weeks post grafting measured on day 35 (reference value: 9.8 %); format: functional, Leukemia cell; parameters: scale not given: the % may be the effect or the level left
Mus musculus [12] = experiment: Toxicity in BALB/c mouse assessed as pathological changes in heart at 500 mg/kg, po administered every day for 7 days by hematoxylin-eosin staining method; settings: in vivo, 168 h
[13] = Total clearance in mouse at 100 mg/kg, iv; format: ADME, organism-based; parameters: dose 100 mg/kg, route intravenous; settings: in vivo; summary of the method: as §4
[14] = Mean retention time (0 to infinity) in mouse at 100 mg/kg, iv; format: ADME, organism-based; parameters: dose 100 mg/kg, route intravenous; settings: in vivo; summary of the method: as §4
Mus musculus [15] = experiment: Toxicity in BALB/c mouse assessed as pathological changes in spleen at 500 mg/kg, po administered every day for 7 days by hematoxylin-eosin staining method; settings: in vivo, 168 h
[16] = Cytotoxicity against human leukemia cells assessed as cell viability at 10 uM after 18 hrs by annexin-V labeling-based flow cytometry
[17] = Cytotoxicity against human leukemia stem/progenitor cells assessed as viable CD34+ cells at 10 uM after 18 hrs by annexin-V labeling-based flow cytometry; format: functional, CD34+ cell
[18] = Cmax in mouse at 150 mg/kg, po; format: ADME, organism-based; parameters: dose 150 mg/kg, route oral; settings: in vivo; summary of the method: as §1
[19] = Drug degradation in HEPES buffer at pH 7.4 assessed as release of MCL; format: physicochemical
Summary of the method: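 A 20 μL aliquot of prodrug solution was added to 980 μL HEPES buffer (pH 7.4, or below 5.0) and incubated at 37 °C. Samples were withdrawn over time, and prodrug and released parent were quantified by HPLC (mean, SD, n = 4).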

Mus musculus [20] = experiment: Toxicity in BALB/c mouse assessed as pathological changes in lung at 500 mg/kg, po administered every day for 7 days by hematoxylin-eosin staining method; settings: in vivo, 168 h
[21] = AUC (0 to infinity) in mouse at 100 mg/kg, iv; format: ADME, organism-based; parameters: time infinity, dose 100 mg/kg, route intravenous; settings: plasma; summary of the method: as §4
[22] = Antitumor activity against human leukemia stem/progenitor cells xenografted in NOD/SCID mouse assessed as reduction of CD45+CD33+ cells in bone marrow at 100 mg/kg, po qd administered every other day total of seven doses starting from 8 weeks post grafting measured on day 85; format: functional; parameters: scale not given: the % may be the effect or the level left
Summary of the method: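 NOD/SCID mice, sublethally irradiated (280cGay), received primary AML M5 patient cells via tail vein in PBS 6−10 h later. From 8 weeks after engraftment, aqueous drug was given orally every other day for seven doses. Surviving mice were sacrificed on day 85 post-inoculation, and human CD45⁺CD33⁺ cells in bone marrow were measured by flow cytometry.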

Mus musculus [23] = experiment: Toxicity in BALB/c mouse assessed as pathological changes in kidney at 500 mg/kg, po administered every day for 7 days by hematoxylin-eosin staining method; settings: in vivo, 168 h
[24] = Cytotoxicity against human leukemia stem/progenitor cells assessed as cell viability at 5 uM after 18 hrs by annexin-V labeling-based flow cytometry; format: functional; settings: in the assay text read “leukemia cells” for “leukemia stem/progenitor cells”, read-out: Activity; summary of the method: as §5
[25] = Antitumor activity against human leukemia stem/progenitor cells xenografted in NOD/SCID mouse assessed as survival time at 100 mg/kg, po qd administered every other day total of seven doses starting from 8 weeks post grafting (reference value: 43 days); format: functional
Summary of the method: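 NOD/SCID mice were sublethally irradiated (280cGay), then 6−10 h later given primary AML M5 patient cells via tail vein in PBS. From 8 weeks postinoculation, aqueous solution was given orally at 100 mg/kg every other day for seven doses. Survival was followed, Kaplan−Meier, n = 6 per treated group and n = 7 untreated controls. Survivors at day 85 had bone marrow analysed for human CD45⁺CD33⁺ cells.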

HL-60 = experiment: Cytotoxicity against human HL60 cells after 18 hrs by annexin-V labeling-based flow cytometry; format: functional, cell-based; settings: HL-60, 18 h
[26] = Antitumor activity against mixed-lineage human leukemia cells xenografted in NOD/SCID mouse assessed as inhibition of cancer cell engrafting at 100 mg/kg, po qd administered every other day total of seven doses starting from 8 weeks post grafting measured on day 35; format: functional

## CC1=C2CC[C@@](C)(O)[C@@H]2[C@H]2OC(=O)[C@@H](CN(C)C)[C@@H]2CC1.Cl [DIMETHYLAMINOMICHELIOLIDE HYDROCHLORIDE]
[1]
  MRT inf: 9.85 h
Mus musculus [2]
  Vd: 47.38 L/kg
[3]
  MRT last: 8.85 h
[4]
  Vd: 88.2 L/kg
Mus musculus [5]
  Activity: Non-toxic
[6]
  Cmax: 92.9 µg/mL
Mus musculus [7]
  Activity: Non-toxic
[8]
  half-life: 18.9 h
[9]
  bioavailability: 75%
[10]
  Activity: 72.9%
[11]
  Activity: 0.14%
Mus musculus [12]
  Activity: Non-toxic
[13]
  clearance: 37.7 mL/min/kg
[14]
  MRT inf: 3.52 h
Mus musculus [15]
  Activity: Non-toxic
[16]
  viability at 10 µM: 64.9%
[17]
  Activity: 60.4%
[18]
  Cmax: 19 µg/mL
[19]
  Drug degradation: Active
Mus musculus [20]
  Activity: Non-toxic
[21]
  AUC(0-inf): 44800 ng·h/mL
[22]
  Activity: 0.005%
Mus musculus [23]
  Activity: Non-toxic
[24]
  viability at 5 µM: 77.6%
[25]
  Survival: 63 days
HL-60
  IC50: 17.2 µM
[26]
  inhibition in vivo at 100 mg/kg: 98.6%
